Activity, inhibition and IC50 data for 55 compounds are collected here from ChEMBL document CHEMBL1155462, “Structure-activity relationship for thiohydantoin androgen receptor antagonists for castration-resistant prostate cancer (CRPC)” (J Med Chem, 2010).

In general, pIC50 refers to the IC50 on a negative log10 scale, so that one unit is a factor of ten.

pIC50: −log10 of the molar value. The source made the active and inactive calls. The rule behind the calls is not given here.

The target in test [1] is T1, Androgen receptor (Rattus norvegicus) (UniProt P15207).
T1 sequence (whole entry): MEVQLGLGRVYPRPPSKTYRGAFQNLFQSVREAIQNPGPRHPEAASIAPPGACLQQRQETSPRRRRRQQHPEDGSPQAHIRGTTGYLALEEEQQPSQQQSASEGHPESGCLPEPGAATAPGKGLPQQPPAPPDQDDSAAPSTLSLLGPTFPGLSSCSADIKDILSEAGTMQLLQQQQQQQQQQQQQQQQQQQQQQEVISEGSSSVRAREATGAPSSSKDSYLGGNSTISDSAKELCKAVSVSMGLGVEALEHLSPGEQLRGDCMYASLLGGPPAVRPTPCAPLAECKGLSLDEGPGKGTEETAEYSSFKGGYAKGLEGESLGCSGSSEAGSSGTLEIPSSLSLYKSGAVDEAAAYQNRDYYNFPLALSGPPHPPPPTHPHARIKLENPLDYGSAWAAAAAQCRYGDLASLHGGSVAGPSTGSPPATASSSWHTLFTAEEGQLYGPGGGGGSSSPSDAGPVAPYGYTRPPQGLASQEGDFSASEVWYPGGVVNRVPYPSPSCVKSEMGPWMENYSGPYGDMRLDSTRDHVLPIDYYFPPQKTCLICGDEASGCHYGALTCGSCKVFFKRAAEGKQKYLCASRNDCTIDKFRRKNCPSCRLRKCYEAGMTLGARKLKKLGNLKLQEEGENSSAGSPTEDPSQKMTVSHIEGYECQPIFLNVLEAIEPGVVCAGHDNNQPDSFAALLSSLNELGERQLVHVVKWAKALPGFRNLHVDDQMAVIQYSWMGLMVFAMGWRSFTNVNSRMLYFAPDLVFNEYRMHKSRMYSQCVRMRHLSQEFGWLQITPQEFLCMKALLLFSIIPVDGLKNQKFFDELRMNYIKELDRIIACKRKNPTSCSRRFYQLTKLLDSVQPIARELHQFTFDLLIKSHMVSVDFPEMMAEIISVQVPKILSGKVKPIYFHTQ
Put plainly: Antagonist activity at androgen receptor in rat prostate gland at 0.625 to 20 uM by luciferase reporter gene assay. The class given is functional, tissue-based.

Test [2] relates to LNCaP. Kind of test: Inhibition of prostate specific antigen expression in human LNCAP cells at 0.625 to 20 uM in presence of fetal bovine serum. The class given is functional, cell-based.
In test [3] the target is T1, Androgen receptor (Rattus norvegicus). Put plainly: Antagonist activity at androgen receptor in rat prostate gland at 1.25 to 10 uM by luciferase reporter gene assay. The class given is functional, tissue-based. For orientation: In a reporter assay the amount or activity of a reporter protein is the signal.
Test [4] deals with LNCaP. Kind of test: Inhibition of prostate specific antigen expression in human LNCAP cells at 1.25 to 10 uM in presence of fetal bovine serum. The class given is functional, cell-based.
The subject of test [5] is LNCaP. Put plainly: Inhibition of prostate specific antigen secretion in human LNCAP cells expressing androgen receptor at 1.25 to 10 uM in presence of charcoal stripped serum. The class given is functional, cell-based. An outline of the steps:
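LNCaP/AR cells were made by viral infection with an AR cDNA to express 3–5 fold higher AR levels, mimicking CRPC. They were assayed in charcoal-stripped serum to mimic androgen depletion. Read-out was PSA level, with DMSO as the vehicle.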

In test [6] the test system is LNCaP. Kind of test: Inhibition of prostate specific antigen expression in human LNCAP cells at 0.625 to 5 uM in presence of fetal bovine serum. In kind it is functional, cell-based.
The subject of test [7] is LNCaP. Put plainly: Inhibition of prostate specific antigen expression in human LNCAP cells in presence of fetal bovine serum. In kind it is functional, cell-based.

As to `CCCC1C(=O)N(c2ccc(C#N)c(C(F)(F)F)c2)C(=S)N1c1ccc(C)cc1` (configuration not stated), the outcome in test [1] was inactive.

With `CC1(C)C(=O)N(c2ccc(C#N)c(C(F)(F)F)c2)C(=S)N1c1ccc(N)cc1`, the outcome (in test [1]; in the test on LNCaP [2]) was Active.

Take `CCC1(CC)C(=O)N(c2ccc(C)cc2)C(=S)N1c1ccc(C#N)c(C(F)(F)F)c1`: the result in test [1] was inactive.

In the case of `CC/N=C1\N(c2ccc(C#N)c(C(F)(F)F)c2)C(=S)N(c2ccc(C)cc2)C1(C)C`, the outcome (in test [3]; in the test on LNCaP [4]) was Active.

Consider `CS(=O)(=O)N1CCN(c2ccc(N3C(=S)N(c4ccc(C#N)c(C(F)(F)F)c4)C(=O)C34CCC4)cc2)CC1`, for which the inhibition entry in the test on LNCaP [5] was “Active”.

`Cc1ccccc1N1C(=S)N(c2ccc(C#N)c(C(F)(F)F)c2)C(=O)C12CCC2`: in the test with LNCaP [6], the result was Active.

As to `CC1(C)C(=O)N(c2ccc(C#N)c(C(F)(F)F)c2)C(=S)N1c1ccc(C(F)(F)F)cc1`, in the test with LNCaP [4], the result was Active.

As to `N#Cc1ccc(N2C(=O)C3(CCC3)N(c3ccc(N4CCNCC4)cc3)C2=S)cc1C(F)(F)F`, the inhibition entry in the test on LNCaP [5] is “Active”.

Consider `Cc1ccc(N2C(=S)N(c3ccc(C#N)c(C(F)(F)F)c3)C(=O)C2(C)CF)cc1` (configuration not stated), for which the result in the test on LNCaP [6] was Active.

Take `CNC(=O)c1ccc(N2C(=S)N(c3ccc(C#N)c(C(F)(F)F)c3)C(=O)C23CCC3)cc1`: the result in test [3] was Active.

`CC1(C)C(=O)N(c2ccc(C#N)c(C(F)(F)F)c2)C(=S)N1CCCCO`: the result with LNCaP [4] and with LNCaP [2] was Active.

Consider `CCC1C(=O)N(c2ccc(C#N)c(C(F)(F)F)c2)C(=S)N1c1ccc(C)cc1` (configuration not stated), for which, in test [1], the outcome was inactive.

Take `N#Cc1ccc(N2C(=O)C3(CCC3)N(c3ccc(-c4ccccc4)cc3)C2=S)cc1C(F)(F)F`: the result with LNCaP [4] was Active.

As for `CC1(C)C(=O)N(c2ccc(C#N)c(C(F)(F)F)c2)C(=S)N1CCCCCCCN=[N+]=[N-]`, the outcome in the test on LNCaP [2] was Active.

`Cc1ccc(N2C(=S)N(c3ccc(C#N)c(C(F)(F)F)c3)/C(=N\C(=S)Nc3ccc(C#N)c(C(F)(F)F)c3)C2(C)CF)cc1` (configuration not stated): the result (in test [3]; in the test with LNCaP [4]) was Active.

For the compound `COC(=O)c1ccc(N2C(=S)N(c3ccc(C#N)c(C(F)(F)F)c3)C(=O)C2(C)C)cc1`, the outcome in test [3] was Active.

On to `CNC(=O)c1ccc(N2C(=S)N(c3ccc(C#N)c(C(F)(F)F)c3)C(=O)C2(C)C)cc1`, for which the result in test [3] was Active.

For `Cc1ccc(N2C(=S)N(c3ccc(C#N)c(C(F)(F)F)c3)C(=O)C23CCN(C)CC3)cc1`, in the test on LNCaP [2], the result was inactive.

Regarding `CCC1(C)C(=O)N(c2ccc(C)cc2)C(=S)N1c1ccc(C#N)c(C(F)(F)F)c1` (configuration not stated), the result in test [1] was inactive.

Turning to `Cc1ccc(N2C(=S)N(c3ccc(C#N)c(C(F)(F)F)c3)C(=N)C2(C)C)cc1`, the outcome with LNCaP [6] was Active.

For the compound `Cc1ccc(N2CC(=O)N(c3ccc(C#N)c(C(F)(F)F)c3)C2=S)cc1`, the outcome in test [1] was inactive.

Consider `Cc1ccc(N2C(=S)N(c3ccc(C#N)c(C(F)(F)F)c3)/C(=N\C(=S)Nc3ccccc3)C23CCC3)cc1`, for which the result (in test [3]; with LNCaP [4]) was Active.

Regarding `Cc1ccc(N2C(=S)N(c3ccc(C#N)c(C(F)(F)F)c3)C(=O)C23CCCCC3)cc1`, in the test with LNCaP [2], the result was inactive.

Take `Cc1ccc(N2/C(=N/c3ccc(C#N)c(C(F)(F)F)c3)S/C(=N\C(=S)Nc3ccc(C#N)c(C(F)(F)F)c3)C2(C)C)cc1`: the outcome (in test [3]; in the test with LNCaP [4]) was Active.

On to `N#Cc1ccc(N2C(=O)C3(CCC3)N(c3ccccc3C(=O)O)C2=S)cc1C(F)(F)F`, for which, in the test with LNCaP [6], the outcome was inactive.

As for `Cc1ccc(N2C(=S)N(c3ccc(C#N)c(C(F)(F)F)c3)C(=O)C23CCCCCCC3)cc1`, the outcome with LNCaP [2] was inactive.

For `CCC1(CC)C(=O)N(c2ccc(C#N)c(C(F)(F)F)c2)C(=S)N1c1ccc(C)cc1`, in test [1], the result was inactive.

Turning to `N#Cc1ccc(N2C(=O)C3(CCC3)N(c3ccc(CO)cc3)C2=S)cc1C(F)(F)F`, the pIC50 in the test with LNCaP [7] is 6.70.

As for `Cc1ccc(N2C(=S)N(c3ccc(C#N)c(C(F)(F)F)c3)/C(=N\C(=S)Nc3ccc(C#N)c(C(F)(F)F)c3)C2(C)C)cc1`, the result (in test [3]; in the test with LNCaP [4]) was Active.

On to `N#Cc1ccc(N2C(=O)C3(CCC3)N(c3ccc(C=O)cc3)C2=S)cc1C(F)(F)F`, for which the pIC50 in the test with LNCaP [7] was 6.70.

Consider `N#Cc1ccc(N2C(=O)C3(CCC3)N(c3ccc(/C=C/CO)cc3)C2=S)cc1C(F)(F)F`, for which, in the test on LNCaP [7], the pIC50 was 7.00.

Consider `N#Cc1ccc(N2C(=O)C3(CCC3)N(c3ccc(O)cc3F)C2=S)cc1C(F)(F)F`, for which the result in test [3] was Active.

As for `Cc1ccc(N2C(=S)N(c3ccc(C#N)c(C(F)(F)F)c3)C(=O)C23CCCCCC3)cc1`, the outcome with LNCaP [2] was inactive.

Turning to `Cc1ccc(N2C(=S)N(c3ccc(C#N)c(C(F)(F)F)c3)C(=O)C23CCCC3)cc1`, the outcome with LNCaP [4] and in the test on LNCaP [2] was Active.

As to `CC1(C)C(=S)N(c2ccc(C#N)c(C(F)(F)F)c2)C(=S)N1c1ccc(O)cc1`, the result in the test on LNCaP [6] was Active.

For the compound `N#Cc1ccc(N2C(=O)C3(CCC3)N(c3ccc(CCC(=O)NCCO)cc3)C2=S)cc1C(F)(F)F`, the inhibition entry in the test on LNCaP [5] is “Active”.

In the case of `Cc1ccc(N2C(=S)N(c3ccc(C#N)c(C(F)(F)F)c3)C(=N)C23CCC3)cc1`, the result in the test on LNCaP [4] and in the test on LNCaP [6] was Active.

In the case of `N#Cc1ccc(N2C(=O)C3(CCC3)N(c3ccc(CCC(N)=O)cc3)C2=S)cc1C(F)(F)F`, the inhibition result in the test on LNCaP [5] is “Active”.

For `Cc1ccc(N2C(=S)N(c3ccc(C#N)c(C(F)(F)F)c3)C(=O)C2C)cc1` (configuration not stated), in test [1], the result was inactive.

Turning to `Cc1ccc(N2C(=S)N(c3ccc(C#N)c(C(F)(F)F)c3)/C(=N\C(=S)Nc3ccc(C#N)c(C(F)(F)F)c3)C23CCC3)cc1`, the outcome (in test [3]; in the test with LNCaP [4]) was Active.

Turning to `CC1(C)C(=O)N(c2ccc(C#N)c(C(F)(F)F)c2)C(=S)N1c1ccc(O)cc1`, the outcome (in test [1]; with LNCaP [2]; in the test with LNCaP [6]) was Active.

Regarding `Cc1ccc(N2C(=S)N(c3ccc(C#N)c(C(F)(F)F)c3)C(=O)C2(CCl)CCl)cc1`, the result in the test on LNCaP [6] was inactive.

Regarding `CC1(C)C(=O)N(c2ccc(C#N)c(C(F)(F)F)c2)C(=S)N1CCCN=[N+]=[N-]`, the outcome in the test on LNCaP [2] was Active.

As for `CC1(C)C(=O)N(c2ccc(C#N)c(C(F)(F)F)c2)C(=S)N1c1ccc(N=[N+]=[N-])cc1`, the result (in test [1]; in the test with LNCaP [2]) was Active.

As to `CC1(C)C(=O)N(c2ccc(C#N)c(C(F)(F)F)c2)C(=S)N1CCCCCN=[N+]=[N-]`, in the test with LNCaP [2], the result was Active.

With `N#Cc1ccc(N2C(=O)C3(CCC3)N(c3ccc(CCCC(N)=O)cc3)C2=S)cc1C(F)(F)F`, the inhibition result in the test with LNCaP [5] is “Active”.

For the compound `CS(=O)(=O)c1ccc(N2C(=S)N(c3ccc(C#N)c(C(F)(F)F)c3)C(=O)C23CCC3)cc1`, the outcome in test [3] was Active.

As to `N#Cc1ccc(N2C(=O)C3(CCC3)N(c3ccc(O)cc3)C2=S)cc1C(F)(F)F`, the result in the test with LNCaP [4] was Active.

For `CC1(C)C(=O)N(c2ccc(C#N)c(C(F)(F)F)c2)C(=S)N1CCCCCCN=[N+]=[N-]`, in the test with LNCaP [2], the result was Active.

Consider `CC1(C)C(=O)N(c2ccc(C#N)c(C(F)(F)F)c2)C(=S)N1c1ccccc1`, for which the result (in test [1]; in the test with LNCaP [2]) was Active.

For `CC1(C)C(=O)N(c2ccc(C#N)c(C(F)(F)F)c2)C(=O)N1c1ccc(O)cc1`, the outcome (in test [3]; in the test on LNCaP [6]) was Active.

For `C/N=C1\N(c2ccc(C#N)c(C(F)(F)F)c2)C(=S)N(c2ccc(C)cc2)C12CCC2`, the outcome (in test [3]; with LNCaP [4]) was Active.

`Cc1ccc(N2/C(=N/c3ccc(C#N)c(C(F)(F)F)c3)S/C(=N\C(=S)Nc3ccc(C#N)c(C(F)(F)F)c3)C23CCC3)cc1`: the outcome (in test [3]; in the test with LNCaP [4]) was Active.

In the case of `CNC(=O)CCc1ccc(N2C(=S)N(c3ccc(C#N)c(C(F)(F)F)c3)C(=O)C23CCC3)cc1`, the inhibition entry in the test with LNCaP [5] was “Active”.

Take `CCC1(C)C(=O)N(c2ccc(C#N)c(C(F)(F)F)c2)C(=S)N1c1ccc(C)cc1` (configuration not stated): in test [1], the result was inactive.
